From ChEMBL document CHEMBL1124804, “Substituted vitamin K epoxide analogues. New competitive inhibitors and substrates of vitamin K1 epoxide reductase” (J Med Chem, 1990) come the findings set out here.

Substrate in data set [1]: CC(C)CCCC(C)CCCC(C)CCCC(C)CC(O)C12OC1(C)C(=O)c1ccccc1C2=O
Put plainly: (§1) Km value at Vitamin K epoxide reductase. Put shortly:
(§2)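 Analogues served as alternative substrates in place of vitamin K1 epoxide for beef liver microsomal reductase (0.02% Emulgen 911, DTT), at 10–100 μM (12 levels). Km and Vmax came from rates of quinone product formation, not from substrate consumption. They were reported only where the quinone product was stable to DTT.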

Substrate in data set [2]: C/C(=C\CC12OC1(C)C(=O)c1ccccc1C2=O)CCCC(C)CCCC(C)CCCC(C)C
The data set is described as §1. The method in brief: as §2

Substrate in data set [3]: CC(C)CCCC(C)CCCC(C)CCCC(C)CCC12OC1(C)C(=O)c1ccccc1C2=O
Described as §1. Put shortly: as §2

Substrate in data set [4]: C/C(=C\CC12OC1(CO)C(=O)c1ccccc1C2=O)CCCC(C)CCCC(C)CCCC(C)C
Described as §1. Put shortly: as §2

Substrate in data set [5]: C/C(=C\C(O)C12OC1(C)C(=O)c1ccccc1C2=O)CCCC(C)CCCC(C)CCCC(C)C
The description is as §1. Put shortly:
as §2

Substrate in data set [6]: C/C(=C\CC12OC1(CF)C(=O)c1ccccc1C2=O)CCCC(C)CCCC(C)CCCC(C)C
Described as §1. Put shortly:
as §2

Substrate in data set [7]: CC(C)CCCC(C)CCCC(C)CCCC(C)/C=C/C12OC1(C)C(=O)c1ccccc1C2=O
Described as §1. Put shortly: as §2

Substrate in data set [8]: CC(C)CCCC(C)CCCC(C)CCCC(C)CC(O)C12OC1(C)C(=O)c1ccccc1C2=O
Briefly: (§3) Vmax value at Vitamin K epoxide reductase. The method in brief:
as §2

Substrate in data set [9]: C/C(=C\CC12OC1(C)C(=O)c1ccccc1C2=O)CCCC(C)CCCC(C)CCCC(C)C
The description is as §3. The method in brief: as §2

Substrate in data set [10]: CC(C)CCCC(C)CCCC(C)CCCC(C)CCC12OC1(C)C(=O)c1ccccc1C2=O
Described as §3. The method in brief:
as §2

Substrate in data set [11]: C/C(=C\CC12OC1(CO)C(=O)c1ccccc1C2=O)CCCC(C)CCCC(C)CCCC(C)C
The description is as §3. The method in brief:
as §2

Substrate in data set [12]: C/C(=C\C(O)C12OC1(C)C(=O)c1ccccc1C2=O)CCCC(C)CCCC(C)CCCC(C)C
The data set is described as §3. The method in brief:
as §2

Substrate in data set [13]: C/C(=C\CC12OC1(CF)C(=O)c1ccccc1C2=O)CCCC(C)CCCC(C)CCCC(C)C
Described as §3. Put shortly: as §2

Substrate in data set [14]: CC(C)CCCC(C)CCCC(C)CCCC(C)/C=C/C12OC1(C)C(=O)c1ccccc1C2=O
The description is as §3. The method in brief: as §2

B1: Vitamin K epoxide reductase complex subunit 1 (Bos taurus), Q6B4J2 (protein)
chain: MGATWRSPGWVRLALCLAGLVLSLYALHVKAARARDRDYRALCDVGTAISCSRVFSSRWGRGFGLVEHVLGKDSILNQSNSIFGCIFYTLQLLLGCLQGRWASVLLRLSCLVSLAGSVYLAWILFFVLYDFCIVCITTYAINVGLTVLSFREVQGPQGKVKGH
In the case of B1, the Km was 34 µM in data set [1]; 18 µM in [2]; 30 µM in data set [3]; 10 µM in data set [4]; 25 µM in data set [5]; 20 µM in data set [6]. In data set [7], the Michaelis constant (Km) was 68 µM. In addition, the Vmax in data set [8] is 1.6 pmol/s/mg; in [9] it was 2.9 pmol/s/mg; in data set [10] it was 2.1 pmol/s/mg; in [11] it was 3.4 pmol/s/mg; in [12], 2.4 pmol/s/mg; in [13], 4 pmol/s/mg. Moreover, the Vmax in data set [14] was 2 pmol/s/mg.

One may read the Km as the concentration of substrate that gives half-maximal velocity. Usually Vmax stands for the rate approached at saturating substrate.
